Assay [1] addresses T1, 5-hydroxytryptamine receptor 1A (Rattus norvegicus, UniProt P19327).
T1 sequence (P19327 whole entry): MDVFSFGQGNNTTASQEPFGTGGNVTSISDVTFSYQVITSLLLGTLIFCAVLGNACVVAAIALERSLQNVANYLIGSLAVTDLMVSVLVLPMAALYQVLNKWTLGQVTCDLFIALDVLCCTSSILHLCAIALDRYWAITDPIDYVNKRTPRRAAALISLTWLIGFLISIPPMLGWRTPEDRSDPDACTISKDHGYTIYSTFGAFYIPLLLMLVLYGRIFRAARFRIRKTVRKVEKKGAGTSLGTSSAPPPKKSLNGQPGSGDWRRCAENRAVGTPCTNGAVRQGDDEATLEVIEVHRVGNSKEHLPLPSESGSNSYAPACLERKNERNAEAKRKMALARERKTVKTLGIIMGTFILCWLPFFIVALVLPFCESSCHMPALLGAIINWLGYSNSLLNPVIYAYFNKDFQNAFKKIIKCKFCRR
As to the kind of experiment: Displacement of [3H]-8-OH-DPAT from 5HT1A receptor in rat hippocampus homogenates after 15 mins by scintillation counting. It counts as tissue-based. The gist of the method: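 Rat hippocampal membranes were prepared in 50 mM Tris–HCl pH 7.4 (35,000 g spins, 10 min at 37 °C between). Resuspended in Tris–HCl with 4 mM MgCl2, 10 mM pargyline and 0.1% ascorbate. 1 nM [3H]-8-OH-DPAT, 15 min at 37 °C, GF/B filtration. 10 μM 5-HT defined nonspecific binding. Triplicates at 7–8 concentrations (10⁻¹¹–10⁻⁴ M).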
On the technique in general: In a radioligand displacement assay an active substance lowers the binding of a labelled ligand.

For assay [2], the target named is 5-hydroxytryptamine receptor 2A (Homo sapiens) (UniProt P28223). As to the kind of experiment: Binding affinity to 5HT2A receptor (unknown origin) at 1 uM.
Chain of 5-hydroxytryptamine receptor 2A (Homo sapiens) (P28223 whole entry): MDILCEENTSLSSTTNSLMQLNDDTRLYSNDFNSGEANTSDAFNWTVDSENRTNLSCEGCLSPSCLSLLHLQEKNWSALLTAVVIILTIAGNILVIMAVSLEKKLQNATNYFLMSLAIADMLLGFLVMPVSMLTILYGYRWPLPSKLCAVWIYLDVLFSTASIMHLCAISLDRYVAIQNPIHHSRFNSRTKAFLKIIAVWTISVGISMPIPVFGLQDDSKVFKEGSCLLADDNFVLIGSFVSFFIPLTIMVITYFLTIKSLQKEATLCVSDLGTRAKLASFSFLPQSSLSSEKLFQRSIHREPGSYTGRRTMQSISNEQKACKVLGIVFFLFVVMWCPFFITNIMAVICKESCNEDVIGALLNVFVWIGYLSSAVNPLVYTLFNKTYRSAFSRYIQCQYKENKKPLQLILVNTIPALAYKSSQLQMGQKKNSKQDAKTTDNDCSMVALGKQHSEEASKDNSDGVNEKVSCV
Assay [3] shares this target. As to the kind of experiment: Binding affinity to 5HT2A receptor (unknown origin) at 10 nM.
Assay [4] has as its target T2, 5-hydroxytryptamine receptor 7 (Homo sapiens, UniProt P34969). As to the kind of experiment: Displacement of [3H]-5-CT from cloned human 5HT7B receptor expressed in HEK293 cells after 1 hr by scintillation counting. The assay is classed as cell-based. The gist of the method: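 HEK293 membranes stably expressing human 5-HT7b receptor, homogenized and spun twice at 35,000 g with 15 min at 37 °C between. Assay buffer was 50 mM Tris–HCl with 4 mM MgCl2, […] and 0.1% ascorbate. 0.6 nM [3H]-5-CT, 1 h at 37 °C, then filtration. 10 μM 5-HT defined nonspecific binding. Triplicates at 7–8 concentrations (10⁻¹¹–10⁻⁴ M).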

In assay [5] the target is T2, 5-hydroxytryptamine receptor 7. As to the kind of experiment: Binding affinity to 5HT7 receptor (unknown origin).
The target of assay [6] is T3, 5-hydroxytryptamine receptor 1A (Homo sapiens, UniProt P08908).
T3 sequence (P08908 whole entry): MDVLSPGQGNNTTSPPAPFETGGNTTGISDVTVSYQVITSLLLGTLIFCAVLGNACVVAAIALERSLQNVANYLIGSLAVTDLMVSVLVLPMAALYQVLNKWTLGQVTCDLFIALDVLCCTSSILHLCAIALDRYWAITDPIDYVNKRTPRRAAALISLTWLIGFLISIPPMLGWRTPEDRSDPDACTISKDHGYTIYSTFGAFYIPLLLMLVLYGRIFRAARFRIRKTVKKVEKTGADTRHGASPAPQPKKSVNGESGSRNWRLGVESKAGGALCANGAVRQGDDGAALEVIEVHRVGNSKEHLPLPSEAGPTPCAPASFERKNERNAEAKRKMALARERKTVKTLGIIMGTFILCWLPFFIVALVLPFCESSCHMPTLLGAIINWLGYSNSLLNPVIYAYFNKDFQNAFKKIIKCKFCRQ
Nature of the assay: Binding affinity to 5HT1A receptor (unknown origin).

Assay [7] in a line: Selectivity ratio of Ki for human 5HT7B receptor to Ki for 5HT1A receptor in rat hippocampus homogenates. The assay is classed as tissue-based. The gist of the method: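 Ratio of Ki values from two radioligand displacement assays. 5-HT1A: rat hippocampal membranes, 1 nM [3H]-8-OH-DPAT, 15 min at 37 °C, filtration. 5-HT7b: membranes from HEK293 cells stably expressing the human receptor, 0.6 nM [3H]-5-CT, 1 h at 37 °C. Both used Tris-HCl buffer with MgCl2, pargyline and ascorbate, and 10 μM 5-HT for nonspecific binding. Compounds were tested in triplicate at 7–8 concentrations (10⁻¹¹–10⁻⁴ M). Ki was derived by Cheng–Prusoff from three experiments.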

pKi: −log10 of the molar value.

T2 sequence (P34969 whole entry): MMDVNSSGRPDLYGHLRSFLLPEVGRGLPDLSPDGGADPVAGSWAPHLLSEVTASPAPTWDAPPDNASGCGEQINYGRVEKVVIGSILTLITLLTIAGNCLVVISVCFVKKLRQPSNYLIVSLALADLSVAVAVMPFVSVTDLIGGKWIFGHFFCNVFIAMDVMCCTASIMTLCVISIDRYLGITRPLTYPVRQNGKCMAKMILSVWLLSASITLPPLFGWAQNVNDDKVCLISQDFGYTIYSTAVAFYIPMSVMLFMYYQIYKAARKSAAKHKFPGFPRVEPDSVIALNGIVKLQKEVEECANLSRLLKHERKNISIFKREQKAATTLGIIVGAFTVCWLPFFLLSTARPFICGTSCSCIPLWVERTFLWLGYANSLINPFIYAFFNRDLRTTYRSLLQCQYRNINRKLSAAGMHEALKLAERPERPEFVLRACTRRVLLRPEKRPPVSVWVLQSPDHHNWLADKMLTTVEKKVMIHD

For the compound `Cc1cccc(-n2cc(CN3CCN(c4ccccc4)CC3)c3ccccc32)c1`, the pKi in assay [1] was 7.05.
Compound `Cc1ccc(-n2cc(CN3CCN(c4ccccc4)CC3)c3ccccc32)cc1` gave a pKi in assay [1] of 6.48.
On the same count and under the same terms, to `c1ccc(N2CCN(Cc3cn(-c4ccccc4)c4ccccc34)CC2)cc1` belongs 6.67; to `FC(F)(F)c1ccccc1-n1cc(CN2CCN(c3ccccc3)CC2)c2ccccc21`, 7.09.
As for `COc1ccccc1N1CCN(Cc2cn(-c3cccc4ccccc34)c3ccccc23)CC1`, the inhibition in assay [2] is 10%; in assay [3], 6%. The pKi in assay [1] is 7.15.
Compound `Oc1ccccc1N1CCN(Cc2cn(-c3ccccc3)c3ccccc23)CC1` had a pKi in assay [1] of 7.77.
In the case of `CN(C)CCc1cn(-c2cccc3ccccc23)c2ccccc12`, the pKi in assay [1] is 6.84; in assay [4] it was 6.19.
The corresponding values for `Cc1cccc(-n2cc(CCN(C)C)c3ccccc32)c1C` are 7.12 and 6.50.
Regarding `Cc1ccccc1-n1cc(CCN(C)C)c2ccccc21`, the values for the pKi in assay [1] and in assay [4] were 7.23 and 6.55, respectively.
The compound `Cc1ccccc1-n1cc(CN2CCN(C)CC2)c2ccccc21` had a pKi in assay [1] of 5.54.
Still for that read-out and setting: to `c1ccc(N2CCN(Cc3cn(-c4ccc5ccccc5c4)c4ccccc34)CC2)cc1` belongs 5.71.
On the same count and under the same terms, with `Oc1ccccc1N1CCN(Cc2cn(-c3cccc4ccccc34)c3ccccc23)CC1` the figure was 7.24; with `COc1ccccc1N1CCN(Cc2cn(-c3ccccn3)c3ccccc23)CC1`, 7.26.
`c1ccc(N2CCN(Cc3cn(-c4ccccn4)c4ccccc34)CC2)cc1`: the pKi in assay [1] was 7.02.
As to `N#Cc1ccccc1-n1cc(CN2CCN(c3ccccc3)CC2)c2ccccc21`, the pKi in assay [1] was 7.44.
The same measure, in the same setting: with `COc1ccccc1N1CCN(Cc2cn(-c3ccccc3)c3ccccc23)CC1` the figure was 8.00; with `c1ccc(N2CCN(Cc3cn(-c4cccnc4)c4ccccc34)CC2)cc1`, 6.72.
In turn, `CCc1ccccc1-n1cc(CN2CCN(c3ccccc3)CC2)c2ccccc21` showed a pKi in assay [1] of 6.87.
`Cc1ccccc1-n1cc(CN2CCN(c3ccccc3)CC2)c2ccccc21`: the pKi in assay [1] was 7.02.
As for `COc1ccccc1N1CCN(Cc2ccn(-c3ccccc3C)c2)CC1`, the pKi in assay [5] was 7.68; in assay [6], 7.39.
`c1ccc(N2CCN(Cc3cn(-c4cccc5ccccc45)c4ccccc34)CC2)cc1` showed a pKi in assay [1] of 6.26.
Turning to `CC(C)c1ccccc1-n1cc(CN2CCN(c3ccccc3)CC2)c2ccccc21`, the pKi in assay [1] is 6.93.
Still for that read-out and setting: with `COc1ccccc1N1CCN(Cc2cn(-c3ccccc3C)c3ccccc23)CC1` the figure was 7.82; with `Cc1cccc(-n2cc(CN3CCN(c4ccccc4)CC3)c3ccccc32)c1C`, 6.49.
Compound `COc1ccccc1-n1cc(CN2CCN(c3ccccc3)CC2)c2ccccc21` gave a pKi in assay [1] of 7.07.
Still for that read-out and setting: with `c1ccc(-c2ccc(-n3cc(CN4CCN(c5ccccc5)CC4)c4ccccc43)cc2)cc1` the figure was 4.31; with `Cc1ccccc1-n1cc(CN2CC=C(c3ccccc3)CC2)c2ccccc21`, 6.75.
With `COc1ccccc1N1CCN(Cc2cn(-c3cccc(C)c3C)c3ccccc23)CC1`, the inhibition in assay [2] and in assay [3] was 0% throughout. Moreover, the pKi in assay [1] is 7.77.
For `CN(C)CCc1cn(-c2ccccc2)c2ccccc12`, the Ratio Ki in assay [7] stood at 19. Moreover, the values for the negative-log Ki (pKi) in assay [1] and in assay [4] were 7.21 and 5.92, respectively.
In turn, `COc1ccccc1N1CCN(Cc2cn(-c3ccccc3C(C)C)c3ccccc23)CC1` showed a pKi in assay [1] of 7.24.

A word on the pKi: it is −log10 of the Ki, conventionally taken in molar units. As usually defined, the inhibition is the drop in the measured response relative to a control, in per cent. Higher therefore signals a strong effect.

Values taken from ChEMBL document CHEMBL3120113, “New 1-arylindoles based serotonin 5-HT7 antagonists. Synthesis and binding evaluation studies” (Eur J Med Chem, 2014).
